Results as given in article PMC11677264 (Biochemistry, 2023).

Assays:
[1] = target: T1, AmgK (N-acetylmuramic acid/N-acetylglucosamine kinase) (Pseudomonas aeruginosa, UniProt Q9I5U1); assay: 2D-ITC, fit to ordered-sequential rate equation; format: biochemical
Outline: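 AmgK in the calorimeter cell (650 nM with NAM, 300 nM with NAG) with ATP at 13.5 mM. Eighteen 1 μL injections of NAM or NAG (160 mM syringe stock), ~800 μM sugar at the start of each, spaced ≥1200 s. Run ~8–10 h with stirring, in duplicate. Thermograms converted to rate versus [ATP] versus [sugar] data sets and fitted to the ordered-sequential equation.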

[2] = target: T1, AmgK (N-acetylmuramic acid/N-acetylglucosamine kinase); assay: pyruvate kinase/lactate dehydrogenase-coupled ATP-recycling assay, NADH at […] nm; format: biochemical
[3] = tested on: Nc1ncnc2c1ncn2[C@@H]1O[C@H](COP(=O)(O)OP(=O)(O)OP(=O)(O)O)[C@@H](O)[C@H]1O; assay: purified protein; details: saturating NAG 4 mM

T1 sequence (Q9I5U1 whole entry): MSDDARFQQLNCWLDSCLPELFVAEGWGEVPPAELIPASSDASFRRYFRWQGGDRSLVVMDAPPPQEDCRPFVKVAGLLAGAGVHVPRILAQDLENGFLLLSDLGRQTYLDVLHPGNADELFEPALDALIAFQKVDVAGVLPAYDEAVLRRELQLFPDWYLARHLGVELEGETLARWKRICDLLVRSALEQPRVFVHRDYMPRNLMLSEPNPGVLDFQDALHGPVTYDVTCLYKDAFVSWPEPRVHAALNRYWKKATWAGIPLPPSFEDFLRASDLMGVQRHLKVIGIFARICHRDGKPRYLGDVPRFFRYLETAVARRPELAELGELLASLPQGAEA

In the case of `Nc1ncnc2c1ncn2[C@@H]1O[C@H](COP(=O)(O)OP(=O)(O)O)[C@@H](O)[C@H]1O` [ADP], the Ki [1] is reported as 694 ± 128 µM.

In the case of `Nc1ncnc2c1ncn2[C@@H]1O[C@H](COP(=O)(O)OP(=O)(O)NP(=O)(O)O)[C@@H](O)[C@H]1O` [AMP-PNP], the Ki [2] is reported as 471 ± 169 µM.

For “AmgK (N-acetylmuramic acid/N-acetylglucosamine kinase) (Pseudomonas aeruginosa PAO1)”, the Km [3] was 70 ± 12 µM.
